High-throughput results (PubChem BioAssay)
Shown are actives, neighbours in structure and some others; about 3.5% of the full set was active somewhere.
MrgX1 antag: antagonists of human MrgX1 receptor; AID 588676; Q96LB2; 310,000 compounds, 1.3% hits; MRGX1-HEK293 calcium flux, Fluo-4, BAM8-22 antagonism; stronger effect = lower value; B-score at 10 µM;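 active means calcium-response B-score plate-corrected more than 3 library SD below zero, starting fluorescence within 5 deviations, no agonist response on first addition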;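 further: peak minus trough fluorescence over baseline after final BAM8-22 challenge near maximal dose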
Target sequence (Q96LB2 whole entry, looked up): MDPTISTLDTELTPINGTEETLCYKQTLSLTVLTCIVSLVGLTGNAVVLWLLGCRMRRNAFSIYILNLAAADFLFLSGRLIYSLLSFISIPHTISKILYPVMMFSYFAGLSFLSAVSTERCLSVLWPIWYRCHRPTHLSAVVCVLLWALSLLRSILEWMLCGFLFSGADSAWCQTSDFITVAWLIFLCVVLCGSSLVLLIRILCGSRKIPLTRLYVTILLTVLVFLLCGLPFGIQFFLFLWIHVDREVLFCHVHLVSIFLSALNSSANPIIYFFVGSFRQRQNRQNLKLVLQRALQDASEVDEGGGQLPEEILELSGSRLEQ
MrgX1 agonist: activates human MrgX1 receptor signaling; Q96LB2; MrgX1-HEK293 cells, Fluo-4 calcium fluorescence, agonist mode; stronger effect = higher value; B-score at 10 µM; 310,000 compounds, 0.44% hits; AID 588627;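 active means calcium response B-score plate-corrected fluorescence ratio at least 3 library SD, with starting fluorescence B-score inside 5 SD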
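Material: HEK293 cells stably expressing human MrgX1 receptor | Quantity: 15,000 cells per well | Times: Cells plated overnight, dye loaded 0.5 h 37 °C, 0.5 h room temperature | Measured by: Kinetic Fluo-4 NW fluorescence of intracellular calcium | Control set: Positive and negative controls per plate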
MrgX1 PAM: human MrgX1 positive allosteric modulation, primary screen | B-score at 10 µM | Q96LB2 | MrgX1-HEK293, Fluo-4 calcium flux, FDSS; stronger effect = higher value | 310,000 compounds, 0.63% hits;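 active means plate-corrected calcium response at least 3 library SD above typical, normal starting fluorescence, not activating the receptor alone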;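 further: compound read alongside a low EC10 to EC30 dose of BAM8-22 agonist; peak minus trough fluorescence over baseline measured at the second addition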
RGS4 block: human RGS4 inhibition. HEK293 M3R/RGS4 inducible, Fluo-4 calcium flux; stronger effect = higher value; triggered by carbachol at its EC20. B-score at 10 µM. AID 463165. 310,000 compounds, 0.45% hits. P49798;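 active means B-score, a plate-corrected calcium signal, over three deviations above library mean, with baseline fluorescence within five deviations of library mean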;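 further: RGS4 expression induced by doxycycline in cells with stable M3 receptor; B-score is computed from the integrated fluorescence ratio over baseline after carbachol; higher B-score means a larger calcium signal and so more RGS4 inhibition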
Target sequence (P49798 whole entry, looked up): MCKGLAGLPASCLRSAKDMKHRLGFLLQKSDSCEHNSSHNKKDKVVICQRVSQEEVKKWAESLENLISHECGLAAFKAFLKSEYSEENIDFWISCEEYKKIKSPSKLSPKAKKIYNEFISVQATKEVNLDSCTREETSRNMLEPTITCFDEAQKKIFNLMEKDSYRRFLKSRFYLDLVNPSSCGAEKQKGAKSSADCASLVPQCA
RGS4 act: RGS4 potentiation or activation | HEK293 M3R/inducible RGS4, carbachol calcium flux Fluo4; stronger effect = lower value | B-score at 10 µM | AID 463111 | 310,000 compounds, 0.92% hits;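 active means B-score of the integrated calcium signal more than 4 SD below the library mean, with starting fluorescence not abnormally high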;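 further: negative B-score means reduced calcium response which marks RGS4 activation or potentiation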
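System – HEK293 FlpIn-TREx cells, stable M3R, doxycycline-inducible RGS4 · Reagent – ECmax carbachol challenge · Times – compound preincubation 20 min at room temperature before agonist · Technique – Fluo4 fluorescence kinetic imaging of calcium · Measure – B score of integrated Fluo4 ratio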
MrgX1 antag conf: reconfirmed antagonist of human MrgX1 receptor signaling. shares compounds with MrgX1 antag. MrgX1-HEK293, BAM8-22 calcium flux, Fluo-4; stronger effect = lower value. remaining BAM8-22 calcium response % of control (stronger effect = lower value), % at 10 µM. 2,300 compounds, 19% hits;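 active means remaining agonist calcium response no higher than 100% minus 3 SD of agonist-only control wells, with starting fluorescence near control levels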;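 further: agonist BAM8-22 given at a near maximal EC90 to ECmax level; peak minus minimum fluorescence divided by baseline after agonist addition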
HEK293 Ca flux: counter-screen for MrgX1 antagonists: effect in parental HEK293 cells | shares compounds with MrgX1 antag | 4,000 compounds, 2% hits | Fluo-4 calcium fluorescence, FDSS | fluorescence ratio F(max-min)/F0 at 10 µM;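 active means duplicate-averaged calcium fluorescence ratio at least three times the standard deviation of buffer wells, a nonspecific response in parental cells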
HEK293 Ca counter: activity in parental HEK293 cells without MrgX1 | shares compounds with MrgX1 antag | parental HEK293 calcium flux, Fluo-4 fluorescence ratio; stronger effect = higher value | 4,000 compounds, 0.4% hits | AID 624114 | fluorescence ratio F(max-min)/F0 at 10 µM;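 active means calcium fluorescence ratio, averaged over duplicates, at least 3 SD of the buffer-well ratio, meaning a nonspecific response in receptor-free cells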;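 further: untransfected parental HEK293 lacking MrgX1 used as counterscreen for MrgX1 allosteric activators; fluorescence change taken during the second addition on a kinetic imager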
HEK293 Ca cntr2: MrgX1 activator counter-screen hit in parental HEK293 cells | fluorescence ratio F(max-min)/F0 at 10 µM | 4,000 compounds, 8.7% hits | shares compounds with MrgX1 antag | AID 624115 | Fluo-4 calcium fluorescence (FDSS); stronger effect = higher value;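 active means calcium fluorescence ratio at least three times the spread of buffer wells, meaning a non-specific response in parental cells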
The depositor's hits bear a star; i = inactive; / = not tested or not shown.

SMILES	MrgX1 antag	MrgX1 agonist	MrgX1 PAM	RGS4 block	RGS4 act	MrgX1 antag conf	HEK293 Ca flux	HEK293 Ca counter	HEK293 Ca cntr2
COC(=O)c1ccccc1NC(=O)c1cccnc1	i	i	i	i	i	/	/	/	/
O=C(NCCc1cn2ccsc2n1)c1cccs1	-6.3*	i	i	i	i	i	i	i	i
Cc1ccc2[nH]c3c(c2c1)CCc1cn[nH]c1-3	-4.9*	i	i	i	i	i	i	i	i
Cc1cc(S(=O)(=O)N2CCCC(N3CCOCC3)C2)c(C)cc1Cl (stereo not given)	i	i	i	i	i	/	/	/	/
Cc1c(C(=O)NC2CCN(Cc3ccccc3)C2)oc2c(Cl)cccc12 (stereo not given)	i	i	i	i	i	/	/	/	/
OC1CCN(CC(O)C(F)(F)F)CC1 (stereo not given)	-5.7*	i	i	i	i	i	i	i	i
Cc1ccc(C(NC(=O)N2CCOCC2)C(Cl)(Cl)Cl)cc1F (stereo not given)	-5.3*	i	i	i	i	81%*	i	i	i
CCN1C(=O)C(O)(CC(=O)/C=C/C=C/c2ccccc2)c2ccccc21 (stereo not given)	i	i	i	i	i	/	/	/	/
CCOc1ccc(CC(=O)N/N=C(\C)c2cccnc2)cc1	i	i	i	i	i	/	/	/	/
CCCCc1ncc(CN2CCC(CC3CCCCO3)(C(=O)OCC)CC2)[nH]1 (stereo not given)	i	i	i	i	i	/	/	/	/
Cc1ccc2nc(SCCC#N)nc(C)c2c1	-8.1*	i	i	i	i	i	i	i	i
CSCC[C@H](NC(=O)[C@@H]1Cc2ccccc2CN1)C(=O)NC(C)c1ccccc1 (stereo not given in full)	i	i	i	i	i	/	/	/	/
CCOC(=O)CN1C(=O)N[C@@H](c2cccc(C(F)(F)F)c2)[C@@H](C(=O)OC)[C@H]1C	-6.1*	i	i	i	i	i	i	i	i
Cc1ccc(S(=O)(=O)Cn2nnnc2C(C(C)C)N2CCSCC2)cc1 (stereo not given)	i	i	i	i	i	/	/	/	/
COc1ccc(Cc2cnc(N)s2)cc1	-12*	i	i	i	i	79%*	i	i	i
Cc1cccc(C)c1NC(=O)CSc1ncnc2nc[nH]c12	-4.7*	i	i	i	i	i	i	i	i
CCCC1=C(C(=O)OCC)C(c2ccncc2)n2ncnc2N1 (stereo not given)	-6.1*	i	i	i	i	i	i	i	i
CC(C)NC(=O)c1sc2nc(-c3cccs3)cc(-c3cccs3)c2c1N	-9*	i	i	i	i	i	i	i	i
CCOC(=O)C1CCCN(S(=O)(=O)c2cc3c4c(c2)CCN4C(=O)CC3)C1 (stereo not given)	-4.8*	i	i	i	i	i	i	i	i
COc1ccccc1NC(=O)Cc1nnc(SCC(=O)NC2=NCCS2)n1C	i	i	i	i	i	/	/	/	/
COc1nc(Nc2ccccc2F)nc(OC)n1	-8.1*	i	i	i	i	i	i	i	i
CC1(c2ccc(C#N)cc2)NC(=O)N(CC(=O)Nc2cc(S(=O)(=O)N3CCOCC3)ccc2Cl)C1=O (stereo not given)	-7.3*	i	i	i	i	i	i	i	i
CCn1cc(C(=O)N[C@@H](CCSC)C(=O)NCCCn2ccnc2)c(=O)c2cc3c(cc21)OCO3	i	i	i	i	i	/	/	/	/
